From article PMC9494814 (Cell, 2022)
Where two headings read alike, the source gives them in different places.

Tests used:
[1] = target: T1, αIIbβ3 headpiece (Homo sapiens, UniProt P05106+P08514); details: for conformational state of headpiece molecules in the crystal lattice: state 1 closed, state 8 open
Summary of the method: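 Closed αIIbβ3 headpiece–10E5 Fab crystals stabilised in 15% PEG 8000, 0.2 M ammonium sulfate, 0.1 M Tris-HCl pH 8.9, with glycerol raised in 5% steps to 15%. Compound (0.1-1 mM) added in the final 20% glycerol cryo step, with 1 mM MgCl2/1 mM CaCl2 or 2 mM MnCl2/0.2 mM CaCl2. Soaked 4 h, plunge-frozen in liquid N2. Synchrotron diffraction data collected, then structure refinement.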

[2] = target: αIIbβ3 on washed human platelets (Homo sapiens, UniProt P05106+P08514); assay: Platelets LIBS exposure assay; type: cell-based
Summary of the method: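 Blood from drug-free healthy donors was taken into acid-citrate-dextrose. PRP was spun (140xg, 12 min), given PGE1 at 50 ng/ml, pelleted, washed in citrate-dextrose buffer pH 6.5 and resuspended in Tyrode's pH 7.4 with 1% BSA and 1 mM Ca²⁺/Mg²⁺. […] Read-out was unwashed flow cytometry MFI, over three days with two donors.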

[3] = system: αIIbβ3 on platelets; details: cited from earlier work; for LIBS epitopes on platelets in platelet-rich plasma: ref Baba et al., 2001, Murphy et al.
[4] = target: αIIbβ3_N305T (Homo sapiens, UniProt P05106+P08514, N331T); assay: MBC319.4 Fab LIBS epitope exposure on αIIbβ3_N305T transfectants; type: cell-based; details: αIIbβ3 N305T transfectants, inhibitors at 100x Kd
Summary of the method: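 αIIbβ3_N305T transfectants of α5/αV-knockout Expi293F cells, harvested 48 h post-transfection and EDTA-washed. Incubated with 20 nM Alexa647-labelled MBC319.4 Fab and test compound in L-15 with 0.1% BSA, equilibrated 2 h at 22°C. Fab binding read by flow cytometry without washing, as MFI.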

[5] = target: T1, αIIbβ3 headpiece; assay: Size-exclusion chromatography; type: biochemical; details: 10 μM drug; for effect on αIIbβ3 headpiece conformation in gel filtration: Mg2+ and Mn2+ buffers
Summary of the method: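 Superdex 200 column equilibrated with 10 µM test compound in HEPES-buffered saline containing either 1 mM Mg2+/1 mM Ca2+ or 2 mM Mn2+/0.2 mM Ca2+. αIIbβ3 headpiece (30 µg) pre-incubated 30 min at RT with 60 µM compound in matching buffer, then chromatographed. Hydrodynamic radius taken from elution. Two runs, or one, per compound; controls ≥3.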

[6] = system: clot retraction in human PRP; assay: Clot retraction in platelet-rich plasma; type: cell-based; details: thrombin
Summary of the method: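 Citrated human PRP pre-incubated 20 min at RT with test compound or buffer (in Tyrode's buffer + 1% BSA) at several concentrations. Glass-tube clot retraction started with thrombin (7.5 U/ml stock) at 37°C and imaged every 15 min. Retraction = 1 − (clot area/whole reaction area). IC50 at 30 and 90 min from a three-parameter inhibitor-response fit. Three runs, PRP from three donors.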

[7] = target: αIIbβ3 WT (Homo sapiens, UniProt P05106+P08514); assay: MBC319.4 Fab LIBS epitope exposure on αIIbβ3 WT transfectants; type: cell-based; details: inhibitors at 100x Kd
Summary of the method: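 Cells transiently transfected with αIIbβ3 received valproic acid (3 mM final) and glucose (0.4%) at 24 h, and were washed at 48 h in EDTA-containing then plain L-15/0.1% BSA. Cells were incubated with 20 nM Alexa647-MBC319.4 Fab plus inhibitor (Kd from FITC-echistatin competition on WT transfectants) in L15/0.1% BSA, 22°C for 2 h. Read-out was unwashed flow cytometry.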

[8] = after activation with thrombin 0.5 U/ml

Compound	effect on αIIbβ3 headpiece conformation in gel filtration [5]	effect on structure of closed αIIbβ3 headpiece in crystals ([1]; soaked in Mg2+)	effect on structure of closed αIIbβ3 headpiece in crystals ([1]; soaked in Mn2+)	LIBS epitope exposure (integrin extension) on washed platelets [2, 8]	effect on αIIbβ3 headpiece opening in gel filtration ([5]; 1 mM Mg2+/1 mM Ca2+)	effect on αIIbβ3 headpiece opening in gel filtration ([5]; 2 mM Mn2+/0.2 mM Ca2+)	inhibition of clot retraction [6]	LIBS epitope exposure (integrin extension) on washed platelets ([2]; absence of thrombin)	LIBS (MBC319.4) epitope exposure [7]	also measured
CN1CCN(C(=N)c2ccc(C3=NOC(CN4CCN(CC(=O)O)CC4)C3)cc2)CC1 (centres unmarked) [BMS4, 2-(4-((3-(4-(imino(4-methylpiperazin-1-yl)methyl)phenyl)-4,5-dihydroisoxazol-5-yl)methyl)piperazin-1-yl)acetic acid]		no structural perturbation	no structural perturbation	decreased	neither UR-2922 nor BMS4 increased the hydrodynamic radius	shifted the headpiece to a smaller hydrodynamic radius than the control				LIBS on platelets ([3]; Mg2+ ref Breth et al., 2005): not to induce LIBS; LIBS (MBC319.4) epitope exposure [4]: significantly suppressed LIBS induction
N=C(N)c1ccc(C2=NOC(CN3CCN(CC(=O)O)CC3)C2)cc1 (centres unmarked) [BMS4–1, 3-(4-((3-(4-carbamimidoylphenyl)-4,5-dihydroisoxazol-5-yl)methyl)piperazin-1-yl)acetic acid]	closure stabilizing		remained in the closed state	decreased			effective			LIBS (MBC319.4) epitope exposure [4]: significantly suppressed LIBS induction
N=C(N)c1ccc(C2=NOC(CN3CCC(CC(=O)O)CC3)C2)cc1 (centres unmarked) [BMS4–2, 2-(1-((3-(4-carbamimidoylphenyl)-4,5-dihydroisoxazol-5-yl)methyl)piperidin-4-yl)acetic acid]				showing significant induction except for BMS4–2 (p=0.06)		stabilized headpiece opening	effective			Ser-123 sidechain oxygen - MIDAS Mn2+ ion distance ([1]; soaked in Mn2+): 3.7±0.1 Å; conformational state of headpiece molecules in the crystal lattice ([1]; soaked in Mn2+): state 2
N=C(N)c1ccc(-c2ccc(OC[C@@H]3C[C@@H](CC(=O)O)C(=O)N3)cc2)cc1 [fradafiban, 2-((3S,5S)-5-(((4’-carbamimidoyl-[1,1’-biphenyl]-4-yl)oxy)methyl)-2-oxopyrrolidin-3-yl)acetic acid]		did not cause any conformational change	induced a 2 Å movement in the β1-α1 loop at the Cα atom of Ser-123 toward ligand		did not cause headpiece opening	induced headpiece opening as completely as tirofiban		modestly but significantly induced integrin extension		
[H]/N=C(/N)c1ccc(C(=O)N[C@@H](Cc2ccc(O)cc2)C(=O)N2CCC(OCC(=O)O)CC2)cc1 [lamifiban]		did not cause any conformational change	induced a 2 Å movement in the β1-α1 loop at the Cα atom of Ser-123 toward ligand		did not cause headpiece opening	induced headpiece opening as completely as tirofiban		modestly but significantly induced integrin extension		LIBS epitopes on platelets in platelet-rich plasma [3]; 1998: not to induce LIBS epitopes; exposure of LIBS epitopes on αIIbβ3 on platelets ([3]; ref Murphy et al., 1998): did not induce exposure of LIBS epitopes
CN1Cc2cc(C(=O)N3CCC(C4CCNCC4)CC3)ccc2N[C@@H](CC(=O)O)C1=O [lotrafiban, (S)-2-(7-([4,4’-bipiperidine]-1-carbonyl)-4-methyl-3-oxo-2,3,4,5-tetrahydro-1H-benzo[e][1,4]diazepin-2-yl)acetic acid]		Ser-123 displaced water 1 to coordinate directly to the MIDAS metal ion			caused the headpiece to elute earlier in gel filtration			Stronger extension	strongly induced LIBS exposure	hydrodynamic radius of αIIbβ3 headpiece ([5]; 2 mM Mn2+/0.2 mM Ca2+): ~ 5.36 nm
CCOC(=O)COC1CCN(C(=O)[C@H](C)NC(=O)c2ccc(C(=N)NO)cc2)CC1 [sibrafiban]		did not cause any conformational change	induced a 2 Å movement in the β1-α1 loop at the Cα atom of Ser-123 toward ligand		did not cause headpiece opening	induced headpiece opening as completely as tirofiban	effective	modestly but significantly induced integrin extension		LIBS epitopes on platelets in platelet-rich plasma [3]; 1998: not to induce LIBS epitopes
(2S)-2-((butoxycarbonyl)amino)-3-(2-(3-(4-carbamimidoylphenyl)-4,5-dihydroisoxazol-5-yl)acetamido)propanoic acid [roxifiban]			Ser-123 displaced water 1 to coordinate directly to the MIDAS metal ion		caused the headpiece to elute earlier in gel filtration		effective	Stronger extension	Weaker but significant induction	hydrodynamic radius of αIIbβ3 headpiece ([5]; 2 mM Mn2+/0.2 mM Ca2+): ~ 5.36 nm
eptifibatide		Ser-123 displaced water 1 to coordinate directly to the MIDAS metal ion						Stronger extension	strongly induced LIBS exposure	
fibrinogen γ C-terminal dodecapeptide: fibrinogen γ C-terminal dodecapeptide HHLGGAKQAGDV									Weaker but significant induction	

Now from value to compound, other results behind:

effect on αIIbβ3 headpiece conformation in gel filtration [5]	Compound	effect on structure of closed αIIbβ3 headpiece in crystals ([1]; soaked in Mg2+)	effect on structure of closed αIIbβ3 headpiece in crystals ([1]; soaked in Mn2+)	LIBS epitope exposure (integrin extension) on washed platelets [2, 8]	effect on αIIbβ3 headpiece opening in gel filtration ([5]; 1 mM Mg2+/1 mM Ca2+)	effect on αIIbβ3 headpiece opening in gel filtration ([5]; 2 mM Mn2+/0.2 mM Ca2+)	inhibition of clot retraction [6]	LIBS epitope exposure (integrin extension) on washed platelets ([2]; absence of thrombin)	LIBS (MBC319.4) epitope exposure [7]	also measured
closure stabilizing	O=C(O)CN1CCN(CC2CC(C3CCNCC3)=NO2)CC1 (centres unmarked) [BMS4–3, 2-(4-((3-(piperidin-4-yl)-4,5-dihydroisoxazol-5-yl)methyl)piperazin-1-yl)acetic acid]		remained in the closed state							
closing	Cl.Cl.Cl.N=C(N)c1ccc(N2CCN(C3CCN(CC(=O)O)CC3)CC2)cc1 [GR144053]			decreased						conformational state of headpiece molecules in the crystal lattice ([1]; soaked in Mn2+): state 1; LIBS (MBC319.4) epitope exposure [4]: significantly suppressed LIBS induction
does in both Mg^2+ and Mn^2+	N=C(N)c1ccc(N2C[C@H](CN3CCN(CCC(=O)O)CC3)OC2=O)cc1 [gantofiban analog, (S)-3-(4-((3-(4-carbamimidoylphenyl)-2-oxooxazolidin-5-yl)methyl)piperazin-1-yl)propanoic acid]		induced movement of the β1-α1 loop and Ser-123 sidechain oxygen into the position of water 1							
